This note sets out measurements from ChEMBL document CHEMBL3784973, “A Parallel Synthesis Approach to the Identification of Novel Diheteroarylamide-Based Compounds Blocking HIV Replication: Potential Inhibitors of HIV-1 Pre-mRNA Alternative Splicing” (J Med Chem, 2016).

Data set [1] can be described thus: Cytotoxicity against GFP-positive human CEM cells expressing CD4+,CXCR4 and CCR5 assessed as cell viability at 8 uM after 24 hrs by Guava viacount assay. The class given is cell-based, CCRF-CEM. As to conditions: read-out: Activity. Put shortly: (§1)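 Uninfected CEM-GXR cells were incubated 24 h with serial dilutions from 62.5 nM to 16 μM final. Viability was read by Guava ViaCount (dye permeability staining with forward scatter gating) as % viable cells. Three independent experiments.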

Data set [2] in a line: Cytotoxicity against GFP-positive human CEM cells expressing CD4+,CXCR4 and CCR5 assessed as cell viability at 16 uM after 24 hrs by Guava viacount assay. Type of data set: cell-based, CCRF-CEM. Conditions: read-out: Activity. Put shortly:
as §1

Data set [3] concerns Human immunodeficiency virus 1. Briefly: Antiviral activity against HIV1 3B infected in GFP-positive human CEM cells expressing CD4+,CXCR4 and CCR5 assessed as number of infected cells at 1 uM after 3 days. Type of data set: functional, CCRF-CEM. Put shortly:
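CEM-GXR cells (CD4+ T-cell line, Tat-driven LTR-GFP reporter) infected by coculture with 1% HIV-1IIIB-infected cells. Serial dilutions 62.5 nM–16 μM added at inoculation. GFP-positive (infected) cells counted 3 days post-infection. Three independent experiments.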

Data set [4] in a line: Cytotoxicity against GFP-positive human CEM cells expressing CD4+,CXCR4 and CCR5 assessed as cell viability at 1 uM after 24 hrs by Guava viacount assay. Type of data set: cell-based, CCRF-CEM. Conditions: read-out: Activity. Put shortly: as §1
Data set [5] in a line: Cytotoxicity against GFP-positive human CEM cells expressing CD4+,CXCR4 and CCR5 assessed as cell viability at 4 uM after 24 hrs by Guava viacount assay. As to conditions: read-out: Activity. Type of data set: cell-based, CCRF-CEM. Put shortly:
as §1

In data set [6] the test system is Human immunodeficiency virus 1. Description: Antiviral activity against HIV1 NL4-3 infected in GFP-positive human CEM cells expressing CD4+,CXCR4 and CCR5 at 2 uM after 3 days by flow cytometric analysis. The class given is functional, organism-based. As to conditions: CCRF-CEM. Put shortly:
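Library screen of HIV-1 spread in CEM-GXR cells cocultured with 1% HIV-1NL4-3-infected (GFP+) cells. Cells were grown in RPMI-1640 with 10% FCS and penicillin-streptomycin, and selected with G418 and hygromycin B during propagation. Compound at final 2 μM in DMSO was added right after inoculation. Infection was read by flow cytometry of GFP.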
A general note: In flow cytometry, cells or beads pass a laser one at a time.

Data set [7] relates to Human immunodeficiency virus 1. Briefly: Antiviral activity against subtype B X4 tropic HIV1 3B infected in GFP-positive human CEM cells expressing CD4+,CXCR4 and CCR5 after 3 days. The class given is functional, organism-based. As to conditions: Human immunodeficiency virus 1, 3B, CCRF-CEM, 72 h. Put shortly:
(§2)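 Infected CEM-GXR GFP-reporter cells were exposed to increasing compound concentrations. GFP-positive cells were measured by flow cytometry 3 days after infection. EC50 came from nonlinear regression of the inhibition curves. Mean of three independent determinations.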

Data set [8] has as its system Human immunodeficiency virus 1. Briefly: Antiviral activity against PI-resistant HIV1 isolate 2948 harboring protease G48V/L90M mutant infected in GFP-positive human CEM cells expressing CD4+,CXCR4 and CCR5 after 3 days. The class given is functional, organism-based. As to conditions: Human immunodeficiency virus 1, isolate 2948, CCRF-CEM, 72 h.
A short description of data set [9]: Therapeutic index, ratio of CC50 for GFP-positive human CEM cells expressing CD4+,CXCR4 and CCR5 to EC50 for maraviroc-resistant HIV1 BAL R5 harboring envelop V3 A19T/L20F/T22A/E25D/126V mutant infected in GFP-positive human CEM cells expressing CD4+,CXCR4 and CCR5. The class given is cell-based. Conditions: ccrf-cem, read-out: TI.
Data set [10] in a line: Therapeutic index, ratio of CC50 for GFP-positive human CEM cells expressing CD4+,CXCR4 and CCR5 to EC50 for HIV1 97USSN54 infected in GFP-positive human CEM cells expressing CD4+,CXCR4 and CCR5. The class given is cell-based, CCRF-CEM. As to conditions: read-out: TI. Put shortly: (§3)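 Reporter CEM-GXR T cells (Tat-driven LTR-GFP cassette; RPMI-1640, 10% FCS, penicillin-streptomycin) were infected by coculture with 1% HIV-infected GFP-positive cells. Compound in DMSO was added after inoculation. Infected cells were counted by flow cytometry for GFP at day 3, and EC50 was taken from nonlinear regression. CC50 came from Guava ViaCount viability after 24 h at 0.5–100 μM. Index = CC50/EC50.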

Data set [11] in a line: Therapeutic index, ratio of CC50 for GFP-positive human CEM cells expressing CD4+,CXCR4 and CCR5 to EC50 for HIV1 3B infected in GFP-positive human CEM cells expressing CD4+,CXCR4 and CCR5. Type of data set: cell-based, CCRF-CEM. Conditions: read-out: TI. Put shortly: as §3
Data set [12] has as its system Human immunodeficiency virus 1. Briefly: Antiviral activity against maraviroc-resistant HIV1 BAL R5 harboring envelop V3 A19T/L20F/T22A/E25D/126V mutant infected in GFP-positive human CEM cells expressing CD4+,CXCR4 and CCR5 after 3 days. Type of data set: functional, organism-based. As to conditions: ccrf-cem.
A short description of data set [13]: Therapeutic index, ratio of CC50 for GFP-positive human CEM cells expressing CD4+,CXCR4 and CCR5 to EC50 for INI-resistant HIV1 isolate 11845 harboring integrase G140S/Q148H mutant infected in GFP-positive human CEM cells expressing CD4+,CXCR4 and CCR5. Conditions: ccrf-cem, read-out: TI. The class given is cell-based.
Data set [14] concerns Human immunodeficiency virus 1. Briefly: Antiviral activity against […]-resistance HIV1 E00443 harboring reverse transcriptase D67N/K70R/Y115F/Q151M/M184V/K219Q mutant infected in GFP-positive human CEM cells expressing CD4+,CXCR4 and CCR5 after 3 days. The class given is functional, organism-based. As to conditions: Human immunodeficiency virus 1, E00443, CCRF-CEM, 72 h.

The nature of data set [15]: Cytotoxicity against GFP-positive human CEM cells expressing CD4+,CXCR4 and CCR5 assessed as cell viability at after 24 hrs by Guava viacount assay. The class given is cell-based, CCRF-CEM. Put shortly:
(§4)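 For viability, CEM-GXR cells were incubated 24 h with compound at 0.5–100 μM. Guava ViaCount flow assay used DNA-binding dye permeability plus forward scatter to exclude nuclei and debris. Values are % viable cells (±SEM, three independent experiments), and CC50 is the concentration killing 50% of host cells.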

Data set [16] has as its system Human immunodeficiency virus 1. Briefly: Antiviral activity against subtype A R5 tropic HIV1 97USSN54 infected in GFP-positive human CEM cells expressing CD4+,CXCR4 and CCR5 after 3 days. Type of data set: functional, organism-based. As to conditions: Human immunodeficiency virus 1, 97USSN54, CCRF-CEM, 72 h. Put shortly:
as §2

A short description of data set [17]: Therapeutic index, ratio of CC50 for GFP-positive human CEM cells expressing CD4+,CXCR4 and CCR5 to EC50 for […] HIV1 E00443 reverse transcriptase D67N/K70R/Y115F/Q151M/M184V/K219Q mutant infected in GFP-positive human CEM cells expressing CD4+,CXCR4 and CCR5. Type of data set: cell-based. Conditions: ccrf-cem, read-out: TI.
A short description of data set [18]: Therapeutic index, ratio of CC50 for GFP-positive human CEM cells expressing CD4+,CXCR4 and CCR5 to EC50 for HIV1 isolate 2948 harboring protease G48V/L90M mutant infected in GFP-positive human CEM cells expressing CD4+,CXCR4 and CCR5. The class given is cell-based. As to conditions: ccrf-cem, read-out: TI.
Data set [19] is described as follows: Cytotoxicity against GFP-positive human CEM cells expressing CD4+,CXCR4 and CCR5 assessed as cell viability at 100 uM after 24 hrs by Guava viacount assay (reference value: 98%). Type of data set: cell-based, CCRF-CEM. As to conditions: read-out: Activity. Put shortly:
as §4

The subject of data set [20] is Human immunodeficiency virus 1. Briefly: Antiviral activity against INI-resistant HIV1 isolate 11845 harboring integrase G140S/Q148H mutant infected in GFP-positive human CEM cells expressing CD4+,CXCR4 and CCR5 after 3 days. The class given is functional, organism-based. As to conditions: Human immunodeficiency virus 1, isolate 11845, CCRF-CEM, 72 h.

Active and inactive are the calls of the source. No cut-off for these calls is given here.

With `Cc1c2ccnc(Cl)c2cc2c3cn(C)ccc-3nc12`, in data set [1], the viability at 24 h, 8 µM was 19.9%. For the same compound, in data set [2], the viability at 24 h, 16 µM came out at 11.9%. Besides, the Activity in data set [3] is on record as 17.7%. In addition, in data set [4], the viability at 24 h, 1 µM is 85.5%. Also, the viability at 24 h, 4 µM in data set [5] worked out at 33.2%.
On to `COCCOc1cc(=O)n(C)cc1C(=O)Nc1nsc2ccc([N+](=O)[O-])cc12`, for which the “antiviral activity call (active/inactive)” value in data set [6] was “Active”.
In data set [7], `Nc1nc(=O)n([C@@H]2CS[C@H](CO)O2)cc1F` [EMTRICITABINE] had a concentration for a half-maximal effect (EC50) of 40 nM.
For `COCCOc1ccncc1C(=O)Nc1nsc2ccc([N+](=O)[O-])cc12`, in data set [6], the “antiviral activity call (active/inactive)” value is “Active”.
For the compound `COc1cc(C(=O)Nc2nsc3ccc([N+](=O)[O-])cc23)ccn1`, the “antiviral activity call (active/inactive)” value in data set [6] is “Active”.
For `Cn1ccc(=O)c(C(=O)Nc2nsc3ccc([N+](=O)[O-])cc23)c1`, the EC50 was found to be 1400 nM in data set [8]; 900 nM in data set [12]; 1300 nM in data set [14]; 900 nM in [16]; 600 nM in data set [7]; 1500 nM in data set [20]. Besides, the selectivity ratio was greater than 111 in [9]; greater than 111 in data set [10]; greater than 166 in [11]; greater than 66 in data set [13]; greater than 77 in data set [17]; greater than 71 in data set [18]. Also, the viability at 24 h, 8 µM in data set [1] turned out to be 80.9%. The viability at 24 h, 16 µM in [2] amounted to 78.7%. The Activity in [3] is listed as 18.4%. For the same compound, in [4], the viability at 24 h, 1 µM is 89.6%. For the same compound, in data set [5], the viability at 24 h, 4 µM is 81.5%. In addition, in data set [15], the CC50 at 24 h is greater than 100000 nM. In addition, in [19], the viability at 24 h, 100 µM stood at 68.8%. Besides, in data set [6], the “antiviral activity call (active/inactive)” value was “Active”.

The term EC50 denotes the concentration at which the effect is half-maximal. A lower EC50 goes with an effect from little substance. By CC50 is commonly meant the concentration at which the toxic effect on the cells reaches its halfway point.
